Active and inactive are the calls of the source. No cut-off for these calls is given here.
Assays:
[1] = Toxicity in Swiss albino mouse assessed as clinical signs of toxicity at 50 mg/kg, ip administered for 8 hrs; type: organism-based; settings: in vivo
Method in brief: (§1)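 Three male Swiss albino mice received a single 50 mg/kg intraperitoneal dose as a solution in 5% NMP/45% propylene glycol/50% PEG-400 (v/v). Blood was drawn at 0.5, 2 and 8 h and plasma stored at −70 °C. Plasma levels were measured by LC–MS/MS (LLOQ 5.14 ng/mL), reported as mean ± SD of three mice; mice were watched for clinical signs.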

[2] = molecular target: T1, Protein cereblon/Zinc finger protein Aiolos (Homo sapiens) (UniProt Q96SW2+Q9UKT9); assay: Protac activity at CRBN/IKZF3 in human KMS-11 cells assessed as induction of IKZF3 degradation at 2.5 uM incubated for 72 hrs by Western blot analysis; type: cell-based
Method in brief: (§2)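 KMS11 or H929 myeloma cells were treated with DMSO or 2.5 μM for 72 h. IKZF1 and IKZF3 were measured by Western blot with GAPDH as loading control, representative of two independent experiments.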

NCI-H929 = assay: Antiproliferative activity against human NCI-H929 cells assessed as inhibition of cell growth at 2.5 uM incubated for 8 days by automated TC10 cell counter based analysis; type: functional; settings: time 8.0 day
Method in brief: (§3)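 KMS11 or H929 cells (RPMI 1640, 10% FBS) seeded at 0.5 million per well in triplicate, treated with 2.5 μM or DMSO for 8 days. Compound-containing medium replaced every 2 days; cells diluted periodically to stay below 1 × 10^6/mL. Viability given relative to DMSO control as mean ± SD (n = 3).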

[3] = molecular target: T2, Protein cereblon/Histone-lysine N-methyltransferase NSD2 (Homo sapiens, UniProt O96028+Q96SW2); assay: Protac activity at CRBN E3 ligase/ NSD2 PWWP1 domain (208 to 369 residues) in HEK293FT cells assessed as induction of NSD2 degradation by measuring maximal efficacy at 0.5 to 10 uM incubated for 48 hrs by Western blot analysis relative to control; type: cell-based; settings: dose 0.5-10 µM
Method in brief: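 293FT cells were exposed to 0.5–10 μM for 48 h. NSD2 was immunoblotted with GAPDH as loading control and band intensity quantified by densitometry to derive DC50 and Dmax. Results are mean ± SD of two independent experiments.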

[4] = molecular target: T2, Protein cereblon/Histone-lysine N-methyltransferase NSD2; assay: Protac activity at CRBN E3 ligase/ NSD2 PWWP1 domain (208 to 369 residues) in HEK293FT cells assessed as induction of NSD2 degradation 5 uM by Western blot analysis; type: cell-based; settings: time 0-72 hrs, TDE = time-dependent effect
Method in brief: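 293FT cells were treated at 5 μM for 0, 12, 24, 36, 48 or 72 h. Lysates were made in 50 mM Tris-HCl pH 8.0, 150 mM NaCl, 1% NP-40, and NSD2 was immunoblotted with GAPDH as loading control.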

[5] = Drug concentration in Swiss albino mouse plasma at 50 mg/kg, ip measured after 8 hrs by LC-MS/MS analysis; type: ADME, organism-based; method in brief: as §1
[6] = molecular target: T1, Protein cereblon/Zinc finger protein Aiolos (Homo sapiens); assay: Protac activity at CRBN/IKZF3 in wild type HEK293FT cells assessed as induction of IKZF3 degradation at 0.5 to 10 uM incubated for 48 hrs by Western blot analysis; type: cell-based; settings: dose 0.5-10 µM
Method in brief: (§4)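 Wild-type 293FT cells, alongside a CRISPR-Cas9 CRBN-knockout 293FT line, were treated across a concentration range for 48 h. NSD2, IKZF3 and CRBN were immunoblotted with GAPDH as loading control, representative of at least two independent experiments.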

[7] = molecular target: T1, Protein cereblon/Zinc finger protein Aiolos (Homo sapiens); assay: Protac activity at CRBN/IKZF3 in human NCI-H929 cells assessed as induction of IKZF3 degradation at 2.5 uM incubated for 72 hrs by Western blot analysis; type: cell-based; method in brief: as §2
[8] = molecular target: T3, Cereblon/Ikaros (Homo sapiens) (UniProt Q96SW2+Q13422); assay: Protac activity at CRBN/IKZF1 in human KMS-11 cells assessed as induction of IKZF1 degradation at 2.5 uM incubated for 72 hrs by Western blot analysis; type: cell-based; method in brief: as §2
[9] = molecular target: T3, Cereblon/Ikaros (Homo sapiens); assay: Protac activity at CRBN/IKZF1 in human NCI-H929 cells assessed as induction of IKZF1 degradation at 2.5 uM incubated for 72 hrs by Western blot analysis; type: cell-based; method in brief: as §2
[10] = molecular target: T2, Protein cereblon/Histone-lysine N-methyltransferase NSD2; assay: Protac activity at CRBN E3 ligase/ NSD2 PWWP1 domain (208 to 369 residues) in HEK293FT cells assessed as induction of NSD2 degradation incubated for 48 hrs by Western blot analysis; type: cell-based
Method in brief: (§5)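 293FT cells (DMEM, 10% FBS) were treated with DMSO or compound at the indicated concentrations for 48 h. NSD2 was detected by Western blot of NP-40 lysates with GAPDH as loading control. Blots are representative of at least two independent experiments.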

[11] = molecular target: T2, Protein cereblon/Histone-lysine N-methyltransferase NSD2; assay: Protac activity at CRBN/NSD2 PWWP1 domain (208 to 369 residues) in wild type HEK293FT cells assessed as induction of NSD2 degradation at 0.5 to 10 uM incubated for 48 hrs by Western blot analysis; type: cell-based; settings: dose 0.5-10 µM; method in brief: as §4
[12] = Tmax in Swiss albino mouse at 50 mg/kg, ip by LC-MS/MS analysis; type: ADME, organism-based; settings: in vivo; method in brief: as §1
[13] = molecular target: T2, Protein cereblon/Histone-lysine N-methyltransferase NSD2; assay: Protac activity at CRBN E3 ligase/ NSD2 PWWP1 domain (208 to 369 residues) in HEK293FT cells assessed as induction of NSD2 degradation at 2.5 to 10 uM incubated for 48 hrs by Western blot analysis; type: cell-based; settings: dose 2.5-10 µM; method in brief: as §5
[14] = Cmax in Swiss albino mouse at 50 mg/kg, ip by LC-MS/MS analysis; type: ADME, organism-based; design: dose 50 mg/kg, route ip; settings: in vivo; method in brief: as §1
KMS-11 = assay: Antiproliferative activity against human KMS-11 cells assessed as inhibition of cell growth at 2.5 uM incubated for 8 days by automated TC10 cell counter based analysis; type: functional; settings: time 8.0 day; method in brief: as §3
[15] = molecular target: T4, Histone-lysine N-methyltransferase NSD2 (Homo sapiens, UniProt O96028); assay: Binding affinity to N-terminal GST-tagged human NSD2 PWWP1 domain (208 to 369 residues) expressed in Escherichia coli […] (DE3) cells assessed as dissociation constant by isothermal titration calorimetry assay
T4 sequence (O96028 whole entry): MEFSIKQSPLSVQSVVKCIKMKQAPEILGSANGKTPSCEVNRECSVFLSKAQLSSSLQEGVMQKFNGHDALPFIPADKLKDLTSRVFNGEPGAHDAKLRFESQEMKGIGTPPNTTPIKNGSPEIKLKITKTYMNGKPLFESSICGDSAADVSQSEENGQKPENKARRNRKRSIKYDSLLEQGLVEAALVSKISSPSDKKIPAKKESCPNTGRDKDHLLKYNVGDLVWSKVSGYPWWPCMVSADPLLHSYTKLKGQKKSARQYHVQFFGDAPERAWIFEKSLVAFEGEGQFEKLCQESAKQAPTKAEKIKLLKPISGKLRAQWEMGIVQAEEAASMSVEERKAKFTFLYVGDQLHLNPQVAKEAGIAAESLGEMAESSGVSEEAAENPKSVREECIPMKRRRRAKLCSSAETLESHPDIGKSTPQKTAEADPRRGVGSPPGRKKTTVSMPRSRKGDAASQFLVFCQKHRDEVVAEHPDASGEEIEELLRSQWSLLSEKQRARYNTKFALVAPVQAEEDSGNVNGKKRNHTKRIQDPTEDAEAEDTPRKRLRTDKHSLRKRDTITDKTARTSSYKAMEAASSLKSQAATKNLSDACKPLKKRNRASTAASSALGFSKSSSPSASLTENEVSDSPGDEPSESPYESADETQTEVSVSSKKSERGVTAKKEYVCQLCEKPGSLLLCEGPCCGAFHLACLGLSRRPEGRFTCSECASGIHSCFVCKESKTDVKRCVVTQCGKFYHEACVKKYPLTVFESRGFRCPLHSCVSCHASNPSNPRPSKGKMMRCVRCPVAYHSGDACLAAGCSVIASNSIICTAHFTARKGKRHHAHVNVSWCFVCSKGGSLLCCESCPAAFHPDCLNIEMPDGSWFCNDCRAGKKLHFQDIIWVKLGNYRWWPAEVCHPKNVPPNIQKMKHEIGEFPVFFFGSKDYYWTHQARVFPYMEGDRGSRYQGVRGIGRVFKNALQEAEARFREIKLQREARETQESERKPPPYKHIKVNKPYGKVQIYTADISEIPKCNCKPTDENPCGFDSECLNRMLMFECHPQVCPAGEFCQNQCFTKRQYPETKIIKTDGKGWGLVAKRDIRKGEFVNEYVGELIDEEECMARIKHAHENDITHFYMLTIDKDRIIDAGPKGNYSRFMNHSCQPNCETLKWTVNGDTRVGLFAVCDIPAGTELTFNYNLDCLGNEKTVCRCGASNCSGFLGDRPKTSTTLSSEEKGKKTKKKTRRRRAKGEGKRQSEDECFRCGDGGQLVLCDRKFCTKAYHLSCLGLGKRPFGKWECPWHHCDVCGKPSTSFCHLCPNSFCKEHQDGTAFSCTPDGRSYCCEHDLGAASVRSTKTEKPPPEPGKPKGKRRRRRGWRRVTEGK

[16] = molecular target: von Hippel-Lindau disease tumor suppressor/Histone-lysine N-methyltransferase NSD2 (Homo sapiens) (UniProt O96028+P40337); assay: Protac activity at VHL E3 ligase/ NSD2 PWWP1 domain (208 to 369 residues) in HEK293FT cells assessed as induction of NSD2 degradation at 2.5 to 10 uM incubated for 48 hrs by Western blot analysis; type: cell-based; settings: dose 2.5-10 µM; method in brief: as §5

For `O=C(CNc1cccc2c1C(=O)N(C1CCC(=O)NC1=O)C2=O)NCCCOc1ccc(NC(=O)c2ccc(CN(C(=O)c3ccc4c(c3)OCC(=O)N4)C3CC3)cc2)nc1` (stereo not drawn), the Activity [1] was “Non-Toxic”, the Activity [2] was “Active” and the inhibition (NCI-H929) was “Active”. The Emax [3] was over 82%, the Activity [4] was “Tde” and the concentration at 8 h [5] was 980 nM. The Activity [6] was “Active”, the Activity [7] was “Active” and the Activity [8] was “Active”. For the same molecule, the Activity [9] was “Active”, the DC50 [10] was 5200 nM and the Activity [11] was “Active”. The Tmax [12] was 30 min, the Activity [13] was “Active” and the Cmax [14] was 1350 nM. The inhibition (KMS-11) was “Active” and the Kd [15] was 1100 nM.
With `CC(C)N(Cc1ccc(C(=O)Nc2ccc(OCCCNC(=O)CNc3cccc4c3C(=O)N(C3CCC(=O)NC3=O)C4=O)cn2)cc1)C(=O)c1ccc2c(c1)OCC(=O)N2` (stereo not drawn) the Activity [2] was “Active”, the Activity [7] was “Active” and the Activity [8] was “Active”. For the same molecule, the Activity [9] was “Active”.
For `CN1C(=O)CCC(N2C(=O)c3cccc(NCC(=O)NCCCOc4ccc(NC(=O)c5ccc(CN(C(=O)c6ccc7c(c6)OCC(=O)N7)C6CC6)cc5)nc4)c3C2=O)C1=O` (stereo not drawn), the Kd [15] was 900 nM.
In the case of `Cc1ncsc1-c1ccc(CNC(=O)[C@@H]2C[C@@H](O)CN2C(=O)[C@@H](NC(=O)CCOCCOCCNC(=O)c2ccc(NC(=O)c3ccc(CN(C(=O)c4ccc5c(c4)OCC(=O)N5)C4CC4)cc3)cc2)C(C)(C)C)cc1`, the Activity [16] is reported as “Active”.
